Laboratory results as given in ChEMBL document CHEMBL5260797, “N-(1-Benzyl-3,5-dimethyl-1H-pyrazol-4-yl)benzamides: Antiproliferative Activity and Effects on mTORC1 and Autophagy” (ACS Med Chem Lett, 2017).
In brackets after ≈: the same amount, converted by molar mass. Values belong to the compound of their own block, whether it stands above or below them. Activity calls are given as the source filed them. The rule behind the calls is not given here.

Columns and labels:
[1] = system: MIA PaCa-2; assay: Antiproliferative activity against human MIA PaCa-2 cells assessed as cell viability measured after 72 hrs by MTT assay; format: functional, cell-based; settings: MIA PaCa-2, 72 h
Outline: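 MIA PaCa-2 pancreatic cancer cells; EC50 values determined in triplicate.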

[2] = Metabolic stability in mouse liver microsomes assessed as half life at 1 uM by LC-MS/MS analysis; format: ADME, Microsome
[3] = molecular target: T1, mTORC1 (Homo sapiens) (UniProt P42345+Q8N122+Q9BVC4); assay: Inhibition of mTORC1 reactivation in human ARPE-19 cells assessed as reduction of 4E-BP1 phosphorylation at 10 uM preincubated for 4 hrs under starvation/refeed condition measured after 1 hr in complete medium by Western blot analysis; format: cell-based; settings: time 5.0 hrs
Outline: (§1)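 ARPE-19 cells starved 4 h in EBSS, then refed 1 h in complete medium with 10 μM compound or DMSO. mTORC1 reactivation read by Western blot as phosphorylation of P70 and 4EBP1.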

[4] = system: ARPE-19; assay: Induction of autophagy in human ARPE-19 cells assessed as appearance of abnormal punctae at 25 uM measured after 1 hr under starvation/refeed condition by immunofluorescence analysis; format: functional, cell-based
Outline: (§2)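 ARPE-19 cells starved 4 h in EBSS, then refed 1 h in complete medium containing 25 μM compound or DMSO. LC3 punctae imaged by immunofluorescence, with CD63 co-stain.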

[5] = system: ARPE-19; assay: Induction of autophagy in human ARPE-19 cells assessed as LC3 level at 25 uM measured after 4 hrs under starvation/refeed condition by immunofluorescence analysis; format: functional, cell-based; outline: as §2
[6] = system: ARPE-19; assay: Induction of autophagy in human ARPE-19 cells assessed as LC3 enlarged structures at 25 uM pretreated for 30 mins with cells followed by incubation for 4 hrs under starvation condition by immunofluorescence analysis; format: functional, cell-based; settings: time 4.5 hrs
Outline: (§3)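 ARPE-19 cells starved 4 h in EBSS with 25 μM compound or DMSO. LC3-labeled structures imaged by immunofluorescence, with CD63 as late endosomal/lysosomal marker.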

[7] = system: ARPE-19; assay: Induction of autophagy in human ARPE-19 cells assessed as fold increase in LC3 turnover at 25 uM measured after 4 hrs by Western blot analysis; format: functional
Outline: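 ARPE-19 human retinal pigment epithelial cells exposed 4 h to compound or DMSO in complete medium without starvation. LC3 conversion read by Western blot as LC3-II/actin ratio and expressed as fold increase over DMSO control, n = 3.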

[8] = Cytotoxicity against human ARPE-19 cells assessed as cell viability measured after 72 hrs by MTT assay; format: toxicity, cell-based
[9] = system: ARPE-19; assay: Induction of autophagy in human ARPE-19 cells assessed as LC3 accumulation at 25 to 50 uM measured after 4 hrs under refeed condition by immunofluorescence analysis; format: functional, cell-based; settings: dose 25-50 µM
[10] = system: ARPE-19; assay: Induction of autophagy in human ARPE-19 cells assessed as decrease in LC3-2/actin ratio at 10 uM pretreated for 30 mins with cells followed by incubation for 4 hrs under starvation condition in presence of bafilomycin by Western blot analysis; format: functional, cell-based; settings: time 4.5 hrs
Outline: (§4)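 ARPE-19 cells pretreated 30 min at 10 μM (or DMSO). Then 4 h with compound in EBSS starvation medium, or in EBSS with 100 nM bafilomycin. LC3-II/actin quantified by Western blot as fold of DMSO control, n = 3.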

[11] = molecular target: T1, mTORC1 (Homo sapiens); assay: Inhibition of mTORC1 reactivation in human ARPE-19 cells assessed as reduction of P70 phosphorylation at 10 uM preincubated for 4 hrs under starvation/refeed condition measured after 1 hr in complete medium by Western blot analysis; format: cell-based; settings: time 5.0 hrs; outline: as §1
[12] = Metabolic stability in human plasma assessed as parent compound remaining measured after 6 hrs by LC-MS/MS analysis; format: ADME, cell-free; settings: read-out: Stability
[13] = system: ARPE-19; assay: Induction of autophagy in human ARPE-19 cells assessed as appearance of LC3 non-uniformed shapes at 25 uM pretreated for 30 mins with cells followed by incubation for 4 hrs under starvation condition by immunofluorescence analysis; format: functional, cell-based; settings: time 4.5 hrs; outline: as §3
[14] = system: ARPE-19; assay: Induction of autophagy in human ARPE-19 cells assessed as increase in LC3-labeled punctae at 25 uM measured after 4 hrs by immunofluorescence analysis relative to control; format: functional, cell-based
Outline: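 ARPE-19 cells treated 4 h at 25 μM in complete medium without starvation, or with DMSO. LC3 punctae detected by immunofluorescence, with CD63 as late endosomal/lysosomal marker.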

[15] = molecular target: T1, mTORC1 (Homo sapiens); assay: Inhibition of mTORC1 in human ARPE19 cells measured after 4 hrs by Western blot analysis; format: cell-based; settings: ARPE-19, dose 10-50 µM
Outline: (§5)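 ARPE-19 cells treated 4 h without starvation with increasing concentrations or DMSO. Basal mTORC1 activity measured by Western blot as phosphorylated P70/total P70, with DMSO set to 100%.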

[16] = system: ARPE-19; assay: Inhibition of autophagy in human ARPE-19 cells assessed as fold decrease in LC3 turnover at 10 uM pretreated for 30 mins with cells followed by incubation for 4 hrs under starvation condition by Western blot analysis; settings: time 4.5 hrs
[17] = Metabolic stability in mouse plasma assessed as parent compound remaining measured after 6 hrs by LC-MS/MS analysis; format: ADME, cell-free; settings: read-out: Stability
[18] = Thermodynamic aqueous solubility of the compound at pH 7.4 measured after 48 hrs by UV-spectrometry method; format: physicochemical; settings: read-out: Therm_solubility
[19] = system: ARPE-19; assay: Induction of autophagy in human ARPE-19 cells assessed as decrease in LC3-2/actin ratio at 10 uM pretreated for 30 mins with cells followed by incubation for 4 hrs under starvation condition by Western blot analysis; format: functional, cell-based; settings: time 4.5 hrs; outline: as §4
[20] = molecular target: T1, mTORC1 (Homo sapiens); assay: Inhibition of mTORC1 in human ARPE19 cells assessed as decrease in P70/total P70 phosphorylation level at 10 uM measured after 4 hrs by Western blot analysis; format: cell-based; settings: ARPE-19; outline: as §5
[21] = Metabolic stability in mouse plasma assessed as parent compound remaining measured after 24 hrs by LC-MS/MS analysis; format: ADME, cell-free; settings: read-out: Stability
[22] = system: ARPE-19; assay: Induction of autophagy in human ARPE-19 cells assessed as increase in LC3-2 conversion at 10 uM measured after 4 hrs by Western blot analysis; format: functional, cell-based
Outline: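 ARPE-19 cells treated 4 h in complete medium without starvation with increasing concentrations (10, 25, 50 μM) or DMSO. LC3 detected by Western blot; LC3-II/actin ratio expressed as fold increase over DMSO control, n = 3.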

[23] = molecular target: T1, mTORC1 (Homo sapiens); assay: Inhibition of mTORC1 reactivation in human ARPE-19 cells at 25 to 50 uM preincubated for 4 hrs under starvation/refeed condition measured after 1 hr in complete medium by Western blot analysis; format: cell-based; settings: dose 25-50 µM, time 5.0 hrs
[24] = Metabolic stability in human plasma assessed as parent compound remaining measured after 24 hrs by LC-MS/MS analysis; format: ADME, cell-free; settings: read-out: Stability
[25] = molecular target: T1, mTORC1 (Homo sapiens); assay: Inhibition of mTORC1 in human ARPE19 cells at 10 to 50 uM measured after 4 hrs by Western blot analysis related to control; format: cell-based; settings: ARPE-19, dose 10-50 µM; outline: as §5
[26] = system: ARPE-19; assay: Reduction in autophagic flux in human ARPE-19 cells at 25 uM incubated for 4 hrs in complete medium in presence of bafilomycin; format: functional, cell-based
Outline: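 ARPE-19 cells in full medium with 100 nM bafilomycin plus compound or DMSO. Autophagic flux read as LC3-II by Western blot.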

T1 sequence (Q8N122 whole entry, looked up, other chains not shown): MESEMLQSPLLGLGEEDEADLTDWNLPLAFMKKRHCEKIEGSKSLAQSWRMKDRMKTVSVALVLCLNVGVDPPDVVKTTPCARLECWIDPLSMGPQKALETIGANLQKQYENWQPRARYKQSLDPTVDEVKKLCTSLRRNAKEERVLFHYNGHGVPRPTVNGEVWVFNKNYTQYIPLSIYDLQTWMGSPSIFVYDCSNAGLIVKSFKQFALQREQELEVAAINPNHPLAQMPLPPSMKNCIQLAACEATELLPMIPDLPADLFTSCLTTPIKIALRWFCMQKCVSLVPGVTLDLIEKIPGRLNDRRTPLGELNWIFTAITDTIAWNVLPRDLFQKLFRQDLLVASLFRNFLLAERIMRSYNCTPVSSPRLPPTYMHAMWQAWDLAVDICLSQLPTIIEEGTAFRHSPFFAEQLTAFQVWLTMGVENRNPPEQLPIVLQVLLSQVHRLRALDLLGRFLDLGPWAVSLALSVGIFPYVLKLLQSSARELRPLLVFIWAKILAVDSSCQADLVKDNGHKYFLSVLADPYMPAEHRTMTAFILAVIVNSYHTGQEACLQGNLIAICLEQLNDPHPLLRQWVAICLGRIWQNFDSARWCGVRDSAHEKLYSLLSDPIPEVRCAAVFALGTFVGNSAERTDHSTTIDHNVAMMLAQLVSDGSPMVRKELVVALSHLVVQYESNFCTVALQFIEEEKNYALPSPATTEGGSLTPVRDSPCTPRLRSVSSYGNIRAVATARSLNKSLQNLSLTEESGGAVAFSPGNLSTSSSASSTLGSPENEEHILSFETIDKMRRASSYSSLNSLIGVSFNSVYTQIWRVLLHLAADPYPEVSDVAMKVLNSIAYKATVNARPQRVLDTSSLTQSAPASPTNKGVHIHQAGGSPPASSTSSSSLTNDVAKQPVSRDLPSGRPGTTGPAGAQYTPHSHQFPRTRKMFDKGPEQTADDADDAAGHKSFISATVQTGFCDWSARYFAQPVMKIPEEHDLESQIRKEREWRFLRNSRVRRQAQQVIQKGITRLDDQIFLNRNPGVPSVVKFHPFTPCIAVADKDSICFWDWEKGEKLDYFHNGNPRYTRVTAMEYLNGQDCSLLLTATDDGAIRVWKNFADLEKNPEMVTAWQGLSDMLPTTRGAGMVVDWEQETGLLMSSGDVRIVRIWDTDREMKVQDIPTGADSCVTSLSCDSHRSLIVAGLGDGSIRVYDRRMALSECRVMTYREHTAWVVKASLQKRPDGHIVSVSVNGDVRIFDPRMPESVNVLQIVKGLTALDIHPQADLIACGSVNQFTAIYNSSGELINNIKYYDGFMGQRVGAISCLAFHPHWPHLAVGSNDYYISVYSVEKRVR
T1 sequence (Q9BVC4 whole entry, looked up, other chains not shown): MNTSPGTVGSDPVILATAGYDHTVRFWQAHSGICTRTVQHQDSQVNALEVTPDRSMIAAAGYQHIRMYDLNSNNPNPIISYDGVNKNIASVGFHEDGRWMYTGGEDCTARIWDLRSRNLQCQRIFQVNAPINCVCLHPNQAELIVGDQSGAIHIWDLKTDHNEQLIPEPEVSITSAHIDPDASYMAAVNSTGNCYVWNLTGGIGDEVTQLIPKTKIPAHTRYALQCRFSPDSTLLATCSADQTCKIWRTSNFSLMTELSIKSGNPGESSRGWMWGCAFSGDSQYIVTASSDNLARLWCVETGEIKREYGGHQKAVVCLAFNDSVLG

EC50 [1]: 6.4 µM
Compound: Cc1nn(Cc2cccc(C(=O)Nc3ccccc3)c2)c(C)c1NC(=O)c1ccc(COc2ccccc2)cc1

EC50 [1]: 20 µM
Compound: Fc1ccc(CNc2ncnc3ccc(F)cc23)cc1

EC50 [1]: 27 µM
Compound: C#Cc1cccc(Nc2ncnc3cc(OCCOC)c(OCCOC)cc23)c1 [ERLOTINIB]

EC50 [1]: 2.3 µM
Compound: CNC(=O)c1cccc(Cn2nc(C)c(NC(=O)c3ccc(COc4cccc(C(F)(F)F)c4)cc3)c2C)c1

EC50 [1]: > 100 µM
Compound: Cn1cnc(N)c2ncnc1-2 [3-METHYLADENINE]

EC50 [1]: 8.5 µM
Compound: CNC(=O)c1cccc(Cn2nc(C)c(NC(=O)c3ccc(COc4ccccc4OC)cc3)c2C)c1

EC50 [1]: 6.2 µM
Compound: CNC(=O)c1cccc(Cn2nc(C)c(NC(=O)c3ccc(COc4ccccc4)cc3)c2C)c1

EC50 [1]: 6.4 µM
Compound: Cc1nn(Cc2cccc(C(=O)N(C)C)c2)c(C)c1NC(=O)c1ccc(COc2ccccc2)cc1

EC50 [1]: 5.9 µM
Compound: CNC(=O)c1cccc(Cn2nc(C)c(NC(=O)c3ccc(COc4cccc(Cl)c4)cc3)c2C)c1

Compound: CNC(=O)c1cccc(Cn2nc(C)c(NC(=O)c3ccc(COc4ccc(C(F)(F)F)cc4)cc3)c2C)c1
half-life at 1 µM [2]: 1 h
Activity [3]: inactive
Activity [4]: Active
Activity [5]: Active
Activity [6]: Active
fold change (FC) [7]: 2.7
EC50 at 72 h [8]: 47.9 µM
Activity [9]: Active
Activity [10]: inactive
Activity [11]: inactive
remaining at 6 h [12]: 99%
Activity [13]: Active
Activity [14]: Active
inhibition [15]: Dose-Dependent Effect
fold change (FC) [16]: 1.2
remaining at 6 h [17]: 91%
solubility thermodynamic at 48 h [18]: 67.3 µM (≈ 36.1 µg/mL)
Activity [19]: Active
inhibition [20]: Active
remaining at 24 h [21]: 77%
Activity [22]: Active
inhibition [23]: Active
remaining at 24 h [24]: 100%
EC50 [1]: 0.8 µM
inhibition [25]: 46%
Activity [26]: inactive

EC50 [1]: 42 µM
Compound: Cc1nn(Cc2ccccc2C(N)=O)c(C)c1NC(=O)c1ccc(COc2ccccc2)cc1

EC50 [1]: 0.0015 µM
Compound: Nc1ccn([C@@H]2O[C@H](CO)[C@@H](O)C2(F)F)c(=O)n1 [GEMCITABINE]

EC50 [1]: 11 µM
Compound: CCNC(=O)c1cccc(Cn2nc(C)c(NC(=O)c3ccc(COc4ccccc4)cc3)c2C)c1

EC50 [1]: 6.2 µM
Compound: CNC(=O)c1cccc(Cn2nc(C)c(NC(=O)c3ccc(COc4cccc(C)c4)cc3)c2C)c1
